Screening results from PubChem BioAssay.
Diaphorase act: activates diaphorase or chemically reduces, flagging diaphorase assay artifacts | Diaphorase/resazurin coupled assay, resorufin fluorescence, 16 min; active compounds read high; 1 = vehicle wells, 0 = NADH-free wells | activation factor at 20 µM | 190,000 compounds, 0.005% hits;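 active = diaphorase activity raised at least twofold by the compound at 20 µM; inactive = activation factor below 2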
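Test system: Clostridium kluyveri diaphorase, purified enzyme; input: enzyme 0.07 U/mL final; buffer or medium: 50 mM HEPES pH 7.4 with 4.542 mM MgCl2, 0.005% Tween 20; also added: 0.114 mM NADH and 0.1 mM resazurin, final amounts; schedule: 16 min enzyme reaction, ambient temperature; technique: fluorescence of resorufin, 544 nm excitation, 590 nm emission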
L major viab: reduces viability of Leishmania major promastigotes; 200,000 compounds, 9% hits; inhibition, % at 10 µM; resazurin fluorescence viability;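 also: promastigotes grown with compound for 44 hours at 28 °C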
G6PDH CS: inhibits Leuconostoc G6PDH, flagging false hits in G6PDH-based assays | inhibition, % at 5 µM | AID 1020 | Purified L. mesenteroides G6PDH, diaphorase/resazurin coupled fluorescence, 45 min | 200,000 compounds, 0.12% hits
Diaph inh CS: counter-screen for diaphorase-based assays: diaphorase inhibitors and chemical oxidizers; diaphorase resazurin-to-resorufin fluorescence, NADH, 16 min; bacterial (C. kluyveri) enzyme, not human; inhibition, % at 20 µM; 190,000 compounds, 0.69% hits; AID 1217;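 active = primary screen inhibition at 20 µM above a set limit, cut at about 50% in these data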
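Benchmarks: positive control wells lacking NADH, neutral wells with DMSO only. System: bacterial diaphorase enzyme (C. kluyveri). Input: 0.14 U/mL diaphorase, enzyme working solution. Detection: resorufin fluorescence, excitation 544 nm, emission 590 nm. Times: 16-min room-temperature incubation before reading.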
WT yeast gro inh: growth inhibition of WT yeast, mitochondrial fusion screen; mitochondrial fusion phenotypic screen, WT strain; inhibition, % at 10 µM; 190,000 compounds, 2.1% hits; AID 1362; in the data active = inhibition above about 58%; tested in S. cerevisiae
Hits are given with their value; . = inactive; / = no result given. Most compounds without a hit are left out; they make up all but 11% or so of the library. Rule as the data show it, unless noted: active = inhibition above about 50%; inactive = the rest.

SMILES | Diaphorase act | L major viab | G6PDH CS | Diaph inh CS | WT yeast gro inh
CCOC(=O)c1sc(NC(=O)CCN2CCN(CC)CC2)c(C(=O)OCC)c1C | . | 100 | . | . | .
CCC(=O)N1CCN(c2ccc(Cl)cc2NC(=O)c2ccc(Br)o2)CC1 | / | . | / | / | /
Cc1ccc2nc(C)cc(C(=O)OCC(=O)Nc3c(C)n(C)n(-c4ccccc4)c3=O)c2c1 | . | . | . | . | .
CC1=CCC2C(=O)N(CCc3c[nH]c4ccccc34)C(=O)C2C1 (centres undefined) | . | 98 | . | . | .
Cc1cccc(OCCCCCn2ccnc2)c1C | . | 99 | . | . | 67
O=C(C[n+]1cccc(CNC(=O)c2ccc(OC(F)F)cc2)c1)Nc1cccc(C(F)(F)F)c1 | . | . | . | . | .
N=C1C(c2nc3ccccc3[nH]2)=C(O)CN1NC(=O)COc1cccc(F)c1 | . | . | . | . | .
COC(=O)Cn1ncc(N2C3CC(CC(C)(C)C3)C2C)c(Cl)c1=O (centres undefined) | . | 81.0 | . | . | .
CCc1ccc(NC(=O)CS(=O)CC(=O)NC(C)CCc2ccco2)cc1 (centres undefined) | . | . | . | . | .
CN(NC1CC(=O)N(c2ccccc2)C1=O)c1ccccc1 (centres undefined) | . | . | . | . | .
CCNC(=O)COC(=O)CCC(=O)c1cccs1 | . | . | . | . | .
COc1ccc(NC(=S)N(CCN(C)C)C(C)c2ccco2)cc1Cl (centres undefined) | . | 67 | . | . | .
O=C(N/N=C/c1ccc(-c2cccc(C(F)(F)F)c2)o1)c1ccccc1O | . | 98 | . | . | .
O=C(O)CSCC(=O)NCc1cccc(C(F)(F)F)c1 | . | . | . | . | .
C=CCc1cccc2cc(C(=O)Nc3ccc(S(=O)(=O)Nc4nnc(CC)s4)cc3)c(=O)oc12 | . | . | . | 51.5 | .
COC(=O)COc1cccc(NC(=O)c2cccs2)c1 | . | 60.6 | . | . | .
O=C(c1ccc(N2CCN(S(=O)(=O)c3ccccc3)CC2)c([N+](=O)[O-])c1)N1CCOCC1 | . | . | . | . | .
Cc1cccc(-c2cc3nc4c(c(N5CCOCC5)n3n2)CCCC4)c1 | . | 57 | . | . | 69
CC1=NN(c2ccc(C)c(C)c2)C(=O)/C1=C/c1ccc2c(c1)n(C)c(=O)n2C | . | 97.2 | . | . | .
Cc1ncsc1CCOC(=O)C1C2CC3CC(C2)CC1C3 (centres undefined) | . | . | . | . | .
Cc1ccc(NC(=S)NCCc2ccccc2)c(C)c1 | . | 80 | . | . | 70
COc1ccc(NC(=O)COc2ccc(/C=N/NC(=O)c3cccnc3)cc2OC)cc1 | . | 55.3 | . | . | .
CCOc1ccccc1NC(=O)C1CCN(S(=O)(=O)c2c(C)noc2C)CC1 | . | 97.5 | . | . | .
Clc1ccc(CN2C3=NCCN3c3ccccc32)cc1Cl | . | 65 | . | . | .
CCOC(=O)C1(CC2CCCCO2)CCN(Cc2nccn2-c2cccc(C)c2)CC1 (centres undefined) | . | 52.5 | . | . | .
SMILES | Diaphorase act | L major viab | G6PDH CS | Diaph inh CS | WT yeast gro inh
O=C(CN1C(=O)NC2(CCCCCCC2)C1=O)N1CCc2ccccc2C1 | . | 67.5 | . | . | .
CCC(Sc1nnnn1-c1ccccc1)C(=O)NC(C)c1ccccc1 (centres undefined) | . | . | . | . | .
O=[N+]([O-])c1ccccc1S(=O)(=O)N1CCN(Cc2ccc3c(c2)OCO3)CC1 | . | . | . | . | .
COc1ccc(C2C(C#N)=C(N)N(c3ccccc3C#N)C3=C2C(=O)CCC3)cc1CN1CCCC1 (centres undefined) | . | . | . | . | .
C=CCNC(=O)C1CC1(c1ccccc1)c1ccccc1 (centres undefined) | . | . | . | . | .
O=C(O)c1cccc(N2C(=O)c3ccc(Oc4ccc(Cl)cc4)cc3C2=O)c1 | . | . | . | . | .
C[C@]12CC[C@@H]3c4cc(O)c(O)cc4CC[C@H]3[C@@H]1CC[C@@H]2O | . | / | . | 66 | .
O=C(Cn1cnc2cc([N+](=O)[O-])ccc2c1=O)NCc1ccccc1 | . | 60 | . | . | .
O=C(/C(=C/O)N=Nc1cccc(C(F)(F)F)c1)c1ccccc1 | . | . | . | . | 94.6
Cc1nccn1-c1cc(C(C)(C)C)nc2c(-c3ccccc3)cnn12 | . | 66.8 | . | . | .
C=CCN(CC=C)C(=S)Nc1ccccc1 | . | . | . | . | .
COc1ccccc1NC(=O)CSc1nc2ccccc2cc1Cc1ccccc1 | . | . | . | . | .
CSCCC(=O)Nc1nc(-c2ccccn2)cs1 | . | 88 | . | . | .
CCOC(=O)Cn1c(=O)oc2cc(S(=O)(=O)N3CCN(C(=O)c4ccco4)CC3)ccc21 | . | . | . | . | .
O=C(CN1CCN(c2ccccc2O)CC1)NCCCc1ccccc1 | . | . | . | . | .
CCC(C)N=C1Sc2nc3ccc(C)cc3cc2CN1CCOC (centres undefined) | . | . | . | . | .
O=C(N/N=C/c1ccc(-c2cccc([N+](=O)[O-])c2)o1)c1ccccc1O | . | 93 | . | . | .
CCN1CCN(Cc2c(O)ccc3c(=O)c(-c4ccc(OC)c(OC)c4)c(C)oc23)CC1 | . | 100 | . | . | .
CCCS(=O)(=O)N1CCN(Cc2ccc(OCc3ccccc3)c(OC)c2)CC1 | / | 91.2 | / | / | /
CC(C)CNS(=O)(=O)c1ccc(CCC(=O)NCc2ccncc2)cc1 | . | . | . | . | .
O=C(NC(Nc1nc2ccc([N+](=O)[O-])cc2s1)(C(F)(F)F)C(F)(F)F)c1cccnc1 | . | . | . | . | .
CC1CN(C(=O)Nc2ccc3snnc3c2)c2ccccc21 (centres undefined) | . | 51 | . | . | .
COc1cc(C(=O)Oc2ccccc2N)cc(OC)c1OC | . | . | . | . | .
COc1ccc(OCC(=O)Nc2ccc(S(=O)(=O)N3CCOCC3)cc2)cc1 | . | . | . | . | .
CC(Nc1ccccc1N1CCCCC1)C(=O)N1CCc2ccccc21 (centres undefined) | . | . | . | . | .
SMILES | Diaphorase act | L major viab | G6PDH CS | Diaph inh CS | WT yeast gro inh
Cc1[nH]n2c(=O)c3c(nc2c1-c1ccccc1)CCCC3 | . | 99.0 | . | . | .
O=C1/C(=C/Nc2ccc3c(c2)OCO3)CCc2ccccc21 | . | . | 53.1 | 74.8 | 62.5
COc1ccc(N(C(C)=O)S(=O)(=O)c2cc(OC)ccc2OC)cc1 | . | . | . | . | .
O=C(CSc1nnc(CNc2ccc(F)cc2)o1)N1CCN(C(=O)c2ccco2)CC1 | . | . | . | . | .
Cc1cc(C(=O)OCn2nnc3ccccc3c2=O)c(C)n1-c1ccccc1 | . | . | . | . | .
COc1ccc(/C=C2/SC(=O)N(CCNC(=O)C3CCCN3C(=O)c3cccs3)C2=O)cc1 (centres undefined) | . | 76.0 | . | . | .
Cc1ccc2c(c1)nnn2C1CCN(CC(=O)Nc2ccccc2N2CCOCC2)CC1 | . | 58.9 | . | . | .
